Drawing on ChEMBL document CHEMBL1151979, “Antiallergic potential on RBL-2H3 cells of some phenolic constituents of Zingiber officinale (ginger)” (J Nat Prod, 2009), this text covers IC50, inhibition and Activity for five molecules.

Series [1] is described as follows: Cytotoxicity against rat RBL2H3 cells after 12 hrs by MTT assay. Format: cell-based. To be noted: RBL-2H3, 12 h. An outline of the steps: (§1)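 MTT viability assay in RBL-2H3 cells grown to 70-80% confluence and then exposed to compound; untreated and ≤0.5% DMSO cultures served as controls. MTT stock 5 mg/mL was diluted 1:10 into medium 3 h before the end of exposure, then incubated 2 h at 37 °C. Formazan was dissolved in DMSO and read at 600 nm. Viability is given as % of control OD, ≥3 repeats, and IC50 was derived from this.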

For series [2], the system named is RBL-2H3. Description: Antiallergic activity in mIgE-DNP and DNP-BSA-stimulated rat RBL2H3 cells assessed as inhibition of beta-hexosaminidase release at 1 uM pretreated before mIgE-DNP challenge measured after 12 hrs relative to control. The class given is functional. An outline of the steps: (§2)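 RBL-2H3 cells (DMEM, 10% FBS) seeded at 1 × 10^5/well and left 4-6 h at 37 °C to adhere. Compound was added at final concentrations for various pretreatment times, then mIgE-DNP was added for 16 h. Cells were washed in Tyrode's buffer (pH 7.4, 1 mg/mL BSA) and challenged with DNP-BSA 1 µg/mL for 1 h at 37 °C. Supernatant was incubated with p-NAG in citrate pH 4.5 for 1 h at 37 °C and read at A405. Inhibition was calculated against Triton X-100 total-release and spontaneous-release controls.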

In series [3] the test system is RBL-2H3. Description: Antiallergic activity in mIgE-DNP and DNP-BSA-stimulated rat RBL2H3 cells assessed as inhibition of beta-hexosaminidase release at 100 uM pretreated before mIgE-DNP challenge measured after 12 hrs. The class given is functional, cell-based. An outline of the steps:
as §2

Series [4] concerns RBL-2H3. As to the kind of experiment: Antiallergic activity in mIgE-DNP and DNP-BSA-stimulated rat RBL2H3 cells assessed as inhibition of beta-hexosaminidase release at 200 uM pretreated before mIgE-DNP challenge measured after 12 hrs. Format: functional, cell-based. An outline of the steps: as §2
Series [5] relates to RBL-2H3. Description: Antiallergic activity in mIgE-DNP and DNP-BSA-stimulated rat RBL2H3 cells assessed as inhibition of beta-hexosaminidase release at 1 uM pretreated before mIgE-DNP challenge measured after 24 hrs relative to control. Format: functional. The gist of the method: as §2
In series [6] the test system is RBL-2H3. Description: Antiallergic activity in mIgE-DNP and DNP-BSA-stimulated rat RBL2H3 cells assessed as inhibition of beta-hexosaminidase release at 1 uM pretreated before mIgE-DNP challenge measured after 48 hrs relative to control. Format: functional. The gist of the method: as §2
For series [7], the system named is RBL-2H3. As to the kind of experiment: Antiallergic activity in mIgE-DNP and DNP-BSA-stimulated rat RBL2H3 cells assessed as inhibition of beta-hexosaminidase release at 100 uM pretreated before mIgE-DNP challenge measured after 24 hrs relative to control. The class given is functional. The gist of the method:
as §2

For series [8], the system named is RBL-2H3. Description: Antiallergic activity in mIgE-DNP and DNP-BSA-stimulated rat RBL2H3 cells assessed as inhibition of beta-hexosaminidase release at 100 uM pretreated before mIgE-DNP challenge measured after 48 hrs relative to control. The class given is functional. An outline of the steps:
as §2

In series [9] the test system is RBL-2H3. Description: Antiallergic activity in mIgE-DNP and DNP-BSA-stimulated rat RBL2H3 cells assessed as inhibition of beta-hexosaminidase release at 200 uM pretreated before mIgE-DNP challenge measured after 24 hrs relative to control. The class given is functional. An outline of the steps: as §2
In series [10] the test system is RBL-2H3. As to the kind of experiment: Antiallergic activity in mIgE-DNP and DNP-BSA-stimulated rat RBL2H3 cells assessed as inhibition of beta-hexosaminidase release at 200 uM pretreated before mIgE-DNP challenge measured after 48 hrs relative to control. The class given is functional. An outline of the steps: as §2
A short description of series [11]: Cytotoxicity against rat RBL2H3 cells at 120 uM after 12 hrs by MTT assay. The conditions noted are these: rbl-2h3, 12 h. Format: cell-based. The gist of the method: as §1
Series [12] is described as follows: Cytotoxicity against rat RBL2H3 cells at 200 uM after 12 hrs by MTT assay. The class given is cell-based. The conditions noted are these: rbl-2h3, 12 h. An outline of the steps:
as §1

The subject of series [13] is RBL-2H3. Description: Antiallergic activity in mIgE-DNP and DNP-BSA-stimulated rat RBL2H3 cells assessed as inhibition of beta-hexosaminidase release at 200 uM pretreated before mIgE-DNP challenge. The class given is functional, cell-based. The conditions noted are these: TDE = time-dependent effect. An outline of the steps:
as §2

Series [14] concerns RBL-2H3. Description: Antiallergic activity in mIgE-DNP and DNP-BSA-stimulated rat RBL2H3 cells assessed as inhibition of beta-hexosaminidase release pretreated before mIgE-DNP challenge measured after 12 to 48 hrs. The class given is functional, cell-based. An outline of the steps: as §2

Calls of active or inactive are those of the source. The calls are words filed in the database; no cut-off is given here.

For `CCCCCC(=O)/C=C(O)/C=C/c1ccc(O)c(OC)c1`, the midpoint of inhibition in [1], the IC50, lay at 38.5 µM. Also, the inhibition at 1 µM in the series on RBL-2H3 [2], with RBL-2H3 [5] and with RBL-2H3 [6] was 60% in each case. The inhibition entry in the series with RBL-2H3 [3], in the series with RBL-2H3 [4], in the series on RBL-2H3 [7], in the series on RBL-2H3 [8], in the series with RBL-2H3 [9] and with RBL-2H3 [10] was “Active” throughout.

Molecule `CCCCCCCCC[C@H](O)CC(=O)CCc1ccc(O)c(OC)c1` had a half-maximal inhibitory concentration (IC50) in series [1] of 112 µM. The Activity entry in series [11] is recorded as “Toxic”. In addition, the inhibition at 1 µM with RBL-2H3 [2], in the series with RBL-2H3 [5] and with RBL-2H3 [6] was 60% throughout. Further, the inhibition result in the series on RBL-2H3 [3], in the series on RBL-2H3 [4], with RBL-2H3 [7], in the series on RBL-2H3 [8], in the series with RBL-2H3 [9] and with RBL-2H3 [10] was “Active” each time.

Consider `COc1cc(CCC(=O)CC(O)CCc2ccc(O)c(OC)c2)ccc1O` (stereo not drawn) [HEXAHYDROCURCUMIN], for which the half-inhibitory concentration (IC50) in [1] stood at 152 µM. Also, the Activity result in series [12] is given as “Toxic”. For the same molecule, the inhibition result is “tde” in the series with RBL-2H3 [13] and “Dose-dependent effect” in the series on RBL-2H3 [14].

With `CCCCC[C@H](O)CC(=O)CCc1ccc(O)c(OC)c1` [GINGEROL], it took 185 µM to reach half-maximal inhibition in series [1] (IC50). In [12], the Activity result is “Toxic”. For the same molecule, the inhibition at 1 µM in the series on RBL-2H3 [2], in the series on RBL-2H3 [5] and in the series on RBL-2H3 [6] was 60% each time. For the same molecule, the inhibition entry in the series on RBL-2H3 [3], with RBL-2H3 [4], with RBL-2H3 [7], in the series on RBL-2H3 [8], with RBL-2H3 [9] and with RBL-2H3 [10] was “Active” each time.

For `CCCCC/C=C/C(=O)CCc1ccc(O)c(OC)c1` [SHOGAOL], the half-maximal inhibitory concentration (IC50) in series [1] is 90.4 µM. The Activity entry in series [11] is “Toxic”.
